Measurements from ChEMBL document CHEMBL3351966, “Structural manipulation on the catecholic fragment of dopamine D(1) receptor agonist 1-phenyl-N-methyl-benzazepines” (Eur J Med Chem, 2014).
pKi: −log10 of the molar value.

Experiments:
D(1A) dopamine receptor = D(1A) dopamine receptor (Homo sapiens, UniProt P21728); assay: Displacement of [3H]SCH23390 from human dopamine D1 receptor expressed in HEK293 cell membranes by liquid scintillation counting based competition binding assay
How it was run: (§1)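 Competition binding on membranes from stably transfected cell lines ([…]), clones selected with G418. Buffer 50 mM Tris, 4 mM MgCl₂, pH 7.4 with 0.7 nM radioligand and increasing compound concentrations. Duplicate tubes incubated at 30 °C for 50 min, then rapid filtration through GF/B filters and cold-buffer wash. Compounds from 10^-1 M DMSO stock. Ki as mean of three to five experiments, racemates.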

D(2) dopamine receptor = D(2) dopamine receptor (Homo sapiens, UniProt P14416); assay: Displacement of [3H]spiperone from human dopamine D2 receptor expressed in HEK293 cell membranes by liquid scintillation counting based competition binding assay; how it was run: as §1
D(3) dopamine receptor = D(3) dopamine receptor (Homo sapiens, UniProt P35462); assay: Displacement of [3H]spiperone from human dopamine D3 receptor expressed in HEK293 cell membranes by liquid scintillation counting based competition binding assay; how it was run: as §1
[1] = target: T1, 5-hydroxytryptamine receptor 1A (Rattus norvegicus, UniProt P19327); assay: Displacement of [3H]8-OH-DPAT from rat 5HT1A receptor expressed in CHO cell membranes by liquid scintillation counting based competition binding assay; how it was run: as §1
T1 sequence (P19327 whole entry): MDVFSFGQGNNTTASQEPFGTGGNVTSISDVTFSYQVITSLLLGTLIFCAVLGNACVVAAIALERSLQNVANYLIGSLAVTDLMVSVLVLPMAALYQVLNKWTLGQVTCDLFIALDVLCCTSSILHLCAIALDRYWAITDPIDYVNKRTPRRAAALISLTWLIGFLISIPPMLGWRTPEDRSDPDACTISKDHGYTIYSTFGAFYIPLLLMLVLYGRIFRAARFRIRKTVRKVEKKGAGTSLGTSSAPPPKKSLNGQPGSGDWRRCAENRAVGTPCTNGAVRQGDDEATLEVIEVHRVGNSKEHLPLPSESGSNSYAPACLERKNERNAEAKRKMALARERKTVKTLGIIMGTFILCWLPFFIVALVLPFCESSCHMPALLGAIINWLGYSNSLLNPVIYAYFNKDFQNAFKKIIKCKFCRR

[2] = target: 5-hydroxytryptamine receptor 2A (Homo sapiens, UniProt P28223); assay: Displacement of [3H]ketanserin from human 5HT2A receptor expressed in HEK293 cell membranes by liquid scintillation counting based competition binding assay; how it was run: as §1
Chain of 5-hydroxytryptamine receptor 2A (P28223 whole entry): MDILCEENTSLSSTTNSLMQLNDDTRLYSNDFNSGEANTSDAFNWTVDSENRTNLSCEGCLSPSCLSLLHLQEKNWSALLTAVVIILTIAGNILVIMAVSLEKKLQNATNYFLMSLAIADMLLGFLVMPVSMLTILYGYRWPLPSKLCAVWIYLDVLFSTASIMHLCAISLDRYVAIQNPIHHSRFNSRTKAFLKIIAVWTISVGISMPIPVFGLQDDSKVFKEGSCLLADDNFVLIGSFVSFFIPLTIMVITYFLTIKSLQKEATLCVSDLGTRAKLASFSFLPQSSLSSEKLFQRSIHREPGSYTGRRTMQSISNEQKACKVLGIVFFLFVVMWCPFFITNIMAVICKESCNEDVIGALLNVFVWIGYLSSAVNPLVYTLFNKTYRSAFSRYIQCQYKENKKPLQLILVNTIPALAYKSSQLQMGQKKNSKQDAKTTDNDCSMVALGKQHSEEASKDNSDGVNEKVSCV

Chain of D(3) dopamine receptor (P35462 whole entry): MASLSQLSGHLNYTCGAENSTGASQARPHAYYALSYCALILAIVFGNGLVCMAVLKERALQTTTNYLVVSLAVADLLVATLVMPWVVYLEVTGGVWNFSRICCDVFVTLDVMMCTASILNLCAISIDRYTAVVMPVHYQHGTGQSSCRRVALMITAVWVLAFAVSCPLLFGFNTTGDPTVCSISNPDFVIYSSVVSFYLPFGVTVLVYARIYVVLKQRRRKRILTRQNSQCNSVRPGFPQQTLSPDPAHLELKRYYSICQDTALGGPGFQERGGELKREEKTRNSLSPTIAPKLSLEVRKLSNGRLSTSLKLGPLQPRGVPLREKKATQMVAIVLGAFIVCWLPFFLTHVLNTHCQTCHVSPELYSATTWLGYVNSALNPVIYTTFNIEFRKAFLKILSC
Chain of D(2) dopamine receptor (P14416 whole entry): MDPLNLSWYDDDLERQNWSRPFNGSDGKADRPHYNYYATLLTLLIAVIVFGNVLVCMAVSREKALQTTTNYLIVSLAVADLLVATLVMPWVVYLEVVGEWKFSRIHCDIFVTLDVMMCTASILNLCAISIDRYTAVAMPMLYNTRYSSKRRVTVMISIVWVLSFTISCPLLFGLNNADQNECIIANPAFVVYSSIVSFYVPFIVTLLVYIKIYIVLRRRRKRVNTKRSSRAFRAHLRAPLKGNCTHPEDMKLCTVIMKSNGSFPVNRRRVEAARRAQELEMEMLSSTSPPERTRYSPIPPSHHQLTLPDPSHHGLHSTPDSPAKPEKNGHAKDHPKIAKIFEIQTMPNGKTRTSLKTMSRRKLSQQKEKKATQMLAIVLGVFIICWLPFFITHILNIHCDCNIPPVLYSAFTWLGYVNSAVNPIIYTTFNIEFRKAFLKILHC
Chain of D(1A) dopamine receptor (P21728 whole entry): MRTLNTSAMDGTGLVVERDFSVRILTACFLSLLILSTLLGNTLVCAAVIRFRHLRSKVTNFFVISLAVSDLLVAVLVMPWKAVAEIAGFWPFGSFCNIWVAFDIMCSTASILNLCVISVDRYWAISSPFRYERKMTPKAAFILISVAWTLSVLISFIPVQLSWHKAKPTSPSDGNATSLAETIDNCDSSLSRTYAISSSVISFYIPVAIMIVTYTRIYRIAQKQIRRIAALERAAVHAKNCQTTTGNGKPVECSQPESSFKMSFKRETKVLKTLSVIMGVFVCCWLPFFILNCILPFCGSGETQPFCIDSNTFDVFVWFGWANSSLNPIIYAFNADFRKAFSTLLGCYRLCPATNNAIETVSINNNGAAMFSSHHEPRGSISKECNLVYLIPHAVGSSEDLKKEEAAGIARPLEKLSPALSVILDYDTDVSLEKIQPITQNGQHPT

Row | pKi (D(1A) dopamine receptor) | pKi (D(2) dopamine receptor) | pKi (D(3) dopamine receptor) | pKi [1] | pKi [2] | SMILES
1 | < 6.00 | < 6.00 |  |  |  | CN1CCc2cc(-c3ccc4ccccc4c3)c(O)cc2C(c2ccccc2)C1 (racemic)
2 | < 6.00 | < 6.00 | < 6.00 |  |  | Cc1ccc(-c2cc3c(cc2O)C(c2ccccc2)CN(C)CC3)cc1 (racemic)
3 | < 6.00 | < 6.00 | < 6.00 |  |  | CN1CCc2cc(O)c(CN)cc2C(c2ccccc2)C1 (racemic)
4 | 6.68 | < 6.00 | < 6.00 | < 6.00 | 6.88 | CN1CCc2ccc(O)cc2C(c2ccccc2)C1 (racemic)
5 | < 6.00 | < 6.00 |  |  |  | CN1CCc2cc(-n3cccc3)c(O)cc2C(c2ccccc2)C1 (racemic)
6 | 6.53 | < 6.00 |  | < 6.00 | 6.72 | Cc1ccccc1CNc1cc2c(cc1O)C(c1ccccc1)CN(C)CC2 (racemic)
7 | < 6.00 | < 6.00 |  |  |  | CN1CCc2ccc(N(C)C)cc2C(c2ccccc2)C1 (racemic)
8 | 6.43 | < 6.00 |  | < 6.00 | 8.00 | Cc1cccc(CNc2cc3c(cc2O)C(c2ccccc2)CN(C)CC3)c1 (racemic)
9 | 6.12 | < 6.00 |  | < 6.00 | 6.06 | Cc1ccc(CNc2cc3c(cc2O)C(c2ccccc2)CN(C)CC3)cc1 (racemic)
10 | < 6.00 | < 6.00 | < 6.00 |  |  | CN1CCc2cc(O)ccc2C(c2ccccc2)C1 (racemic)
11 | 6.23 | < 6.00 | < 6.00 |  |  | CN1CCc2ccc(N)cc2C(c2ccccc2)C1 (racemic)
12 | < 6.00 | < 6.00 |  |  |  | CC(=O)Nc1cc2c(cc1O)C(c1ccccc1)CN(C)CC2 (racemic)
13 | < 6.00 | < 6.00 |  |  |  | CN1CCc2cc3ocnc3cc2C(c2ccccc2)C1 (racemic)
14 | < 6.00 | < 6.00 |  |  |  | CN1CCc2cc3c(cc2C(c2ccccc2)C1)NC(=O)CO3 (racemic)
15 | < 6.00 | < 6.00 | < 6.00 |  |  | CN1CCc2cc(O)c(CO)cc2C(c2ccccc2)C1 (racemic)
16 | 6.67 | < 6.00 | < 6.00 | < 6.00 | 6.79 | Cc1cccc(-c2cc3c(cc2O)C(c2ccccc2)CN(C)CC3)c1 (racemic)
17 | 6.46 | < 6.00 |  | < 6.00 | 6.08 | CN1CCc2cc(-c3ccc(O)cc3)c(O)cc2C(c2ccccc2)C1 (racemic)
18 | < 6.00 | < 6.00 | < 6.00 |  |  | CCN(CC)c1cc2c(cc1O)C(c1ccccc1)CN(C)CC2 (racemic)
19 | < 6.00 | < 6.00 |  |  |  | CN1CCN(c2nc3cc4c(cc3o2)CCN(C)CC4c2ccccc2)CC1 (racemic)
20 | 6.56 | < 6.00 |  | 6.32 | 7.99 | CN1CCc2cc(NCc3cccc(Cl)c3)c(O)cc2C(c2ccccc2)C1 (racemic)
21 | < 6.00 | < 6.00 | < 6.00 |  |  | CN1CCc2cc(N)ccc2C(c2ccccc2)C1 (racemic)
22 | 6.18 | < 6.00 | < 6.00 | < 6.00 | 8.34 | CN1CCc2cc(NCc3ccccc3)c(O)cc2C(c2ccccc2)C1 (racemic)
23 | < 6.00 | < 6.00 |  |  |  | CN1CCc2cc3oc(=O)[nH]c3cc2C(c2ccccc2)C1 (racemic)
24 | < 6.00 | < 6.00 |  |  |  | CNc1ccc2c(c1)C(c1ccccc1)CN(C)CC2 (racemic)
25 | 6.04 | < 6.00 |  |  |  | Cc1ccccc1-c1cc2c(cc1O)C(c1ccccc1)CN(C)CC2 (racemic)

Row | SMILES | pKi (D(1A) dopamine receptor) | pKi (D(2) dopamine receptor) | pKi (D(3) dopamine receptor) | pKi [1] | pKi [2]
26 | CN1CCc2cc(N)c(O)cc2C(c2ccccc2)C1 (racemic) | 6.48 | < 6.00 | < 6.00 | < 6.00 | < 6.00
27 | CN1CCc2cc(O)c(N)cc2C(c2ccccc2)C1 (racemic) | 6.45 | < 6.00 | < 6.00 | < 6.00 | < 6.00
